This note sets out measurements from ChEMBL document CHEMBL1649387, “Synthesis and evaluation of quinonoid compounds against tumor cell lines” (Eur J Med Chem, 2011).

Experiment [1] deals with SF-295. Nature of the experiment: DNA damage index, DNA damage in human SF295 cells to DNA damage in human HL60 cells with FPG/ENDO3 DNA repair enzymes. The class given is functional. Summed up:
(§1)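 Cells treated 12 h, then alkaline comet slides washed in enzyme buffer (40 mM HEPES, 100 mM KCl, 0.5 mM Na2EDTA, 0.2 mg/mL BSA, pH 8.0). Slides then incubated with FPG (30 min, 37 °C) or ENDOIII (45 min, 37 °C). Enzyme-sensitive sites = total breaks minus buffer-only breaks. 100 cells scored per group. NAC pretreatment 5 mM. Mean ± S.E.M. of three experiments.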

Experiment [2] relates to HL-60. The experiment can be described thus: DNA damage index, DNA damage in human HL60 cells to DNA damage in human HL60 cells with FPG/ENDO3 DNA repair enzymes in presence of […]. Type of experiment: functional. Put shortly: as §1
The test system of experiment [3] is HCT-8. The experiment can be described thus: Induction of lipid peroxidation in human HCT8 cells assessed as increase in TBARS formation at 5 uM after 24 hrs. The class given is functional, cell-based. Put shortly: (§2)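 Cells treated 24 h, with or without 24 h pretreatment with 5 mM NAC. Cells lysed with Tris-HCl (15 mM, 1 h) and heated with TCA/HCl/thiobarbituric acid for 15 min at 100 °C, then centrifuged. TBARS read at 532 nm against hydrolyzed 1,1,3,3-tetramethoxypropane standard and normalized to protein.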

For experiment [4], the system named is MDA-MB-435. Nature of the experiment: DNA damage index, DNA damage in human MDA-MB-435 cells to DNA damage in human HL60 cells with FPG/ENDO3 DNA repair enzymes in presence of […]. Type of experiment: functional. Summed up: as §1
Experiment [5] relates to MDA-MB-435. Nature of the experiment: Induction of lipid peroxidation in human MDA-MB-435 cells assessed as increase in TBARS formation at 5 uM after 24 hrs in presence of […]. The class given is functional, cell-based. Put shortly:
as §2

Experiment [6] deals with HCT-8. The experiment can be described thus: DNA damage index, DNA damage in human HCT8 cells to DNA damage in human HL60 cells with FPG/ENDO3 DNA repair enzymes. The class given is functional. Summed up:
as §1

In experiment [7] the test system is HL-60. The experiment can be described thus: DNA damage index, DNA damage in human HL60 cells to DNA damage in human HL60 cells with FPG/ENDO3 DNA repair enzymes. The class given is functional. Put shortly:
as §1

For experiment [8], the system named is SF-295. Nature of the experiment: Induction of lipid peroxidation in human SF295 cells assessed as increase in TBARS formation at 5 uM after 24 hrs in presence of […]. The class given is functional, cell-based. Put shortly: as §2
In experiment [9] the test system is SF-295. The experiment can be described thus: Induction of lipid peroxidation in human SF295 cells assessed as increase in TBARS formation at 5 uM after 24 hrs. The class given is functional, cell-based. Put shortly: as §2
Experiment [10] has as its system MDA-MB-435. The experiment can be described thus: DNA damage index, DNA damage in human MDA-MB-435 cells to DNA damage in human HL60 cells with FPG/ENDO3 DNA repair enzymes. The class given is functional. Put shortly:
as §1

Experiment [11] relates to SF-295. The experiment can be described thus: DNA damage index, DNA damage in human SF295 cells to DNA damage in human HL60 cells with FPG/ENDO3 DNA repair enzymes in presence of […]. Type of experiment: functional. Summed up: as §1
The subject of experiment [12] is HCT-8. Nature of the experiment: Induction of lipid peroxidation in human HCT8 cells assessed as increase in TBARS formation at 5 uM after 24 hrs in presence of […]. Type of experiment: functional, cell-based. Summed up: as §2
The test system of experiment [13] is HL-60. The experiment can be described thus: Induction of lipid peroxidation in human HL60 cells assessed as increase in TBARS formation at 5 uM after 24 hrs. The class given is functional, cell-based. Put shortly: as §2
The test system of experiment [14] is HL-60. The experiment can be described thus: Induction of lipid peroxidation in human HL60 cells assessed as increase in TBARS formation at 5 uM after 24 hrs in presence of […]. Type of experiment: functional, cell-based. Summed up: as §2
Experiment [15] has as its system MDA-MB-435. The experiment can be described thus: Induction of lipid peroxidation in human MDA-MB-435 cells assessed as increase in TBARS formation at 5 uM after 24 hrs. The class given is functional, cell-based. Summed up: as §2
Experiment [16] concerns HCT-8. Nature of the experiment: DNA damage index, DNA damage in human HCT8 cells to DNA damage in human HL60 cells with FPG/ENDO3 DNA repair enzymes in presence of […]. Type of experiment: functional. Summed up:
as §1

Another experiment concerns PBMC. Nature of the experiment: Cytotoxicity against human PBMC cells after 72 hrs by Alamar Blue assay. The class given is cell-based.

The source made the active and inactive calls. The rule behind the calls is not given here.

`CC1(C)CC2=C(O1)c1ccccc1C(=O)C2=O` [NOR-BETA-LAPACHONE]: the Ratio is 63.81 in the experiment on SF-295 [1]; 12.36 with HL-60 [2]; 7.49 in the experiment on MDA-MB-435 [4]; 63.25 in the experiment on HCT-8 [6]; 67.19 in the experiment with HL-60 [7]; 78.52 in the experiment on MDA-MB-435 [10]. For the same compound, the Ratio amounted to 9.18 in the experiment with SF-295 [11] and 10.48 in the experiment on HCT-8 [16]. Also, the outcome with HCT-8 [3], in the experiment on SF-295 [9], in the experiment with HL-60 [13] and with MDA-MB-435 [15] was Active. Further, the result in the experiment on MDA-MB-435 [5], in the experiment with SF-295 [8], with HCT-8 [12] and in the experiment with HL-60 [14] was inactive. In the experiment with PBMC, the IC50 was greater than 21.9 µM.
Consider `CC1(C)CCC2=C(O1)c1ccccc1C(=O)C2=O` [LAPACHONE], for which the Ratio in the experiment on SF-295 [1] is on record as 58.75; in the experiment with HL-60 [2], 8.33; in the experiment with MDA-MB-435 [4], 5.16; with HCT-8 [6], 72.41; with HL-60 [7] it was 61.36; with MDA-MB-435 [10], 83.17. Moreover, the Ratio in the experiment on SF-295 [11] turned out to be 8.72; in the experiment on HCT-8 [16] it was 11.41. Also, the result in the experiment with HCT-8 [3], in the experiment on SF-295 [9], in the experiment on HL-60 [13] and in the experiment on MDA-MB-435 [15] was Active. In addition, the result in the experiment on MDA-MB-435 [5], with SF-295 [8], in the experiment with HCT-8 [12] and in the experiment with HL-60 [14] was inactive. Besides, in the experiment on PBMC, the IC50 was greater than 20.6 µM.
